# Laboratory results taken from the EternaBench riboswitch data.
# Tested on: MS2 coat protein
# Assay: apparent Kd, MS2 coat protein; higher = weaker binding; RNA-MaP array
# Outline: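 Apparent Kd is the median of per-cluster binding-curve fits for designed RNAs transcribed from sequenced DNA templates on an Illumina sequencing chip. The RNAs were incubated at room temperature with fluorescently labeled MS2 coat protein at 1.5 nM to 3 μM, with or without input ligand, and designs measured on fewer than 10 clusters were excluded.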
# [1] = designed as: ON switch for tryptophan, no ligand
# [2] = ligand present: tryptophan, designed as: ON switch for tryptophan
# [3] = designed as: ON switch for flavin mononucleotide, no ligand
# [4] = ligand present: flavin mononucleotide, designed as: ON switch for flavin mononucleotide
# [5] = designed as: OFF switch for flavin mononucleotide, no ligand
# [6] = ligand present: flavin mononucleotide, designed as: OFF switch for flavin mononucleotide
# [7] = designed as: OFF switch for theophylline, no ligand
# [8] = ligand present: theophylline, designed as: OFF switch for theophylline
Sequence,apparent Kd [3],apparent Kd [4],apparent Kd [5],apparent Kd [6],further results
GCAUCAUGAACGGCCGCCACUAAGGAAUGAGCGGCUCUUGCGAUACAUGAGGAUCACCCAUGUCUUAGGACCGGGUUCAUUGUCA,–,–,–,–,apparent Kd [1]: 234 nM; apparent Kd [2]: 127 nM
CUCUAAUAAUAUUUCAACAUGAGGAUCACCCAUGUAAUCAGCAAGGAUAUGGUCUUGAUAAGAACCCAGAAGGUGCAUAUAGAU,22.7 nM,14.9 nM,–,–,–
AAAGAAAGAGUGAGGAUAUGAUAUAAACAAAAGUAACAGAAGGCACAUGAGGAUCACCCAUGUGACUAUAGAAU,–,–,6.08 nM,5.62 nM,–
GCUACACAUGAGGAUCACCCAUGUAUGCAUAGACGAGGAUAUAGACCACCUCCCGGGAUACUAGAAGGCGUGAUAU,19.3 nM,10.3 nM,–,–,–
ACGUGACACGAGAAGGGUCUUAAAUGUUGAUUGACAGGAUAUCGUUCCCACGAUACAUAGACGGACAUGAGGAUCACCCAUGUG,85.8 nM,30.3 nM,–,–,–
UGUAUAGCGGCAGGAUAUGAGAGUGUAGGUGCUUCAGAAGGGCCAUGUGACGCUUUAAAUGGGACACAUGAGGAUCACCCAUGU,–,–,18 nM,13.5 nM,–
GUACCUCCCAAAGGAUAUGGACCGCAGACAUGAGGAUCACCCAUGUAGGACGCACUGUUUGCGCGCCAGAAGGUUGUUAAUCGC,–,–,98.5 nM,73.2 nM,–
CGGUGAUUCGUAGGAUAUGUAUGAAGCUAGAGAACAGAAGGACGUCGCUACAAAAUUCAAAAUUACAUGAGGAUCACCCAUGUA,25.2 nM,16.4 nM,–,–,–
ACAUGAGGAUCACCCAUGUAAUAUAUAAAGACUAAAACUAGUUAGGAUAUAUCACAUGUACAGGGAUAGAAGGAACUAGUCUGC,7.15 nM,5.84 nM,–,–,–
CAGCCACAUGAGGAUCACCCAUGUGAUGAUACCAGCUUCGUCUUAAGCCCUUGGCAGCAUAUCUCUUUGUUCUCAUACAUAGCAU,–,–,–,–,"apparent Kd (designed as: ON switch for theophylline, no ligand): 11.1 nM; apparent Kd (ligand present: theophylline, designed as: ON switch for theophylline): 12.3 nM"
UCAAUAUGUCGUUGACAUGAGGAUCACCCAUGUACUAACUAGCAGGAUAUCGUGAUUAACCCUACCGAGAAGGGCUGUUGUAUU,40.7 nM,34.9 nM,–,–,–
ACGAAACAAGCGGCCGCCACUUCGUGGUGCUAAGGCUUGAUACUACAUGAGGAUCACCCAUGUCGAAGGACCGGGCUUGCGACUG,–,–,–,–,apparent Kd [1]: 53.9 nM; apparent Kd [2]: 51.9 nM
AAUAUGUAAGGAUAUACUGAAAUAAUAAUAAUAAUAAAUGAGUAGAAGGAACAUGAGGAUCACCCAUGUGAAAC,–,–,8.71 nM,8.07 nM,–
AUGUAGCCGUCGACUGUACCUUAUGCCGAUACCAGCUACCCGUGAAGCCCUUGGCAGCGGGAAACAUGAGGAUCACCCAUGUCAG,–,–,–,–,apparent Kd [7]: 23.9 nM; apparent Kd [8]: 41.3 nM
AAAUAAACCGAGGAUAUUAGAUUAGCAUACGAUUAAGAAGGCGGAACAUGAGGAUCACCCAUGUUGGGAGGUCU,–,–,67.8 nM,211 nM,–
GUGGGCCGGGUAGGAUAUCGACAUGAGGAUCACCCAUGUGUGAGUUGAUGAACUCACGGAUAGCCCGAGAAGGACCUCAGGGCU,17.9 nM,16.2 nM,–,–,–
ACGAGCACCUCAGGAUAUGGAAAGGACUCUUCAUUGGCUACUCGAACAUGAGGAUCACCCAUGUUCCAGAAGGGAGGAGAAGCC,–,–,7.07 nM,11.6 nM,–
GAGCACUUAGGAUAUUGGUUGACACACAUGAGGAUCACCCAUGUGAUUCCUGCCUUUAACCAAGAAGGAAGAGUAU,–,–,14.7 nM,13.5 nM,–
CGCAAACUAGGAUAUACAGGGCGAAAACGUUUACUUGGAUAACAUGAGGAUCACCCAUGUAGAAGGAGUUCUUA,–,–,28.9 nM,160 nM,–
UACGUAUUAGGAGGAUAUGGCCCUCAUCUUUGACAUGAGGAUCACCCAUGUGGACAUUACGCCACCCAGAAGGCCUUGCUCGGA,–,–,468 nM,344 nM,–
CUUCAACAUGAGGAUCACCCAUGUAAGGAUAUCUGCCUCACAGCACCAAAGUGCGGGAAGAGAAGGUACGUAGU,–,–,15.4 nM,14.5 nM,–
UUAUAGGAAGGAUAUACAUGAGGAUCACCCAUGUUCAAACCAACGCACUAUCAUAAAUGUAGAAGGACCAACCC,–,–,11.9 nM,10.1 nM,–
GAUACGCAGUCGGCCGCCACUUGCUAAGGUGACAAACCAAAACAUGAGGAUCACCCAUGUCUGAUAAGGACCGGGACCACCAUGG,–,–,–,–,apparent Kd [1]: 79.5 nM; apparent Kd [2]: 81.1 nM
GUCUCACAGAUAGGAUAUGGUUUUCACAUGAGGAUCACCCAUGUAAAUCCUAAAGUAAGUGGAGGCCAGAAGGAUCCGGUACAG,–,–,32.2 nM,35.1 nM,–
GUGAGACAUGAGGAUCACCCAUGUAAGGAUAUUGCCUCGACCAUAUAAACAUAUCGGACAAGAAGGUACAGGAG,–,–,37.8 nM,29.1 nM,–
CCUAACUGCGAGAAGGUACAGCGAUAGUGACUGUAAGGAUAUCGGGCGGUGCAUAUCUUAGUAAUACAUGAGGAUCACCCAUGU,–,–,8.7 nM,6.82 nM,–
UAGACGCACAAACAUGAGGAUCACCCAUGUGUACAGACGCUGCAGGAUAUCCUCUGAAGUUAGUAGGAGAAGGGCAAACAACCU,44.5 nM,27.3 nM,–,–,–

Sequence,apparent Kd [3],apparent Kd [4],apparent Kd [5],apparent Kd [6],further results
UAGGAACAUGAGGAUCACCCAUGUUAGGAUAUCGAGGUAUGGAUUAUCAUGCUGUAAGCGAGAAGGAACGUGUG,–,–,30.8 nM,29.6 nM,–
GGCGAGACCCAGAAGGUUCGUCCGGAUCCGCGAUAAUACAUGAGGAUCACCCAUGUAAGACCGGGAAAGGAUAUGGGAACAGCG,6.54 nM,6.02 nM,–,–,–
GACCCACAUGAGGAUCACCCAUGUCAGGAUAUCCGAUCGUCAAAGACCCAAAUAAUUAGGAGAAGGGACAUUAA,–,–,15 nM,15.4 nM,–
AAAUGUACGAAGAAGGCUCUGCCACUGGCCGAGAGAGGAUAUUCACACAUGAGGAUCACCCAUGUCGAACAAAGUACACAGAGC,8.43 nM,7.06 nM,–,–,–
UCUUUCUUUAAAGAACACAUGAGGAUCACCCAUGUUCAAGGGCAGGAUAUGAGUAUCUGUUCGGAUCAGAAGGGCCCAACAGGU,36 nM,29.5 nM,–,–,–
ACGUGGCAACAUGAGGAUCACCCAUGUAAAGAUAAUGAUUACAGAAGGCCCGGAGGAAGGCAAAGGGAGGAUAUGUGUGCCUAC,29.8 nM,12.7 nM,–,–,–
GAUCUAUCAGGAUAUAAGGCCUUGAACAUGAGGAUCACCCAUGUCCUCUUGGUUGCCGCGUUAGAAGGGAUGUGUU,–,–,202 nM,171 nM,–
ACUCGUUAAGGAUAUACUCGGUUUACUUGCAUGUUCGGCGCACAUGAGGAUCACCCAUGUAGAAGGUAAUAUUC,–,–,24.6 nM,27.2 nM,–
GCCUAGGGUCAAGGAUAUCACCCAGUGGUCCGUACAUGAGGAUCACCCAUGUCACCGGGAACGGGUGAGAAGGUGAAAAGUCGA,13.9 nM,9.93 nM,–,–,–
CAGUCUCUAGCGGCCGCCACUGUUCUGCUGGUGCUGCUGAACGAACAUGAGGAUCACCCAUGUCUCAGGACCGGGCUUCAGACUC,–,–,–,–,apparent Kd [1]: 26.1 nM; apparent Kd [2]: 26.9 nM
UCUAAAAUCGGAGGAUAUUACGAAGACAUGAGGAUCACCCAUGUAGUGGAACACAUAAGUCGCUCUAAGAAGGCCGCAAUUGAC,–,–,29.5 nM,34.6 nM,–
UCCAUGUUAGGAUAUCGGCCACCUUCGACAAAAGUGUACUGCGAGAAGGAACAUGAGGAUCACCCAUGUCUGGG,–,–,416 nM,104 nM,–
CGUUAAGGCGAGAAGGUGCCGUCCAACAUGAGGAUCACCCAUGUCGGUCGGUGAAUCAAGAGACGCAAGGAUAUCGACAUUAAC,–,–,3.01 nM,3.46 nM,–
GCUACACAGGACCGUACUAAGGAUUCGCCUCGAGGACCGGUACGGCCGCCACUCGUUGCGCGACAUGAGGAUCACCCAUGUGUUC,–,–,–,–,"apparent Kd (designed as: OFF switch for tryptophan, no ligand): 46 nM; apparent Kd (ligand present: tryptophan, designed as: OFF switch for tryptophan): 36.7 nM"
UUUAGUAUCUUAGAUACCAGUUUUGGGUGCUGAACGUCUCACAUGAGGAUCACCCAUGUAAACCCUUGGCAGCUACAUACGUAAA,–,–,–,–,apparent Kd [7]: 45.5 nM; apparent Kd [8]: 136 nM
UACUGCAAACAGAAGGUUGGAAGUCGGUUCUCCAAAGGAUAUGUACAUGAGGAUCACCCAUGUGCGCAAAUCGCACAGAGGAGG,–,–,14.6 nM,36.9 nM,–
AAACUCCGCAAGAAGGGUAUUCAAUGAAGUUGUACAGGAUAUUGGCGCAGACAUGAGGAUCACCCAUGUAAGUUCUUCAUGGUU,–,–,125 nM,120 nM,–
UUCAUUUAGGAGGAUAUUUAGGCAUGAGGGCUAAAAGAAGGCCUAACAUGAGGAUCACCCAUGUUUGGACUAGA,–,–,5.51 nM,7.4 nM,–
UUCGUCGGACACACACAUGAGGAUCACCCAUGUAUCUCAAUCAGAAGGGUAUCACCGGAUAGGGUACAGGAUAUGACUACUAUA,43 nM,22.3 nM,–,–,–
CCUCCUUGUACGGCCGCCACUGCAUCUCUGGAUACUCCGAUAAUACAUGAGGAUCACCCAUGUUACAGGACCGGGUAUAUAUUAC,–,–,–,–,apparent Kd [1]: 15 nM; apparent Kd [2]: 16 nM
CUGUGCGAACAGAAGGUGGCGUGUUAUCGGGACCAAGGAUAUGUUUACUAUUGUGACAAUUCACAUGAGGAUCACCCAUGUACA,–,–,21.7 nM,15.3 nM,–
UUGUUCAGCCUAGGAUAUGGGCAAACAUGAGGAUCACCCAUGUUGAGGCUACCACAAAGCCUGCACCAGAAGGAGGCCUAUACG,9.27 nM,5.71 nM,–,–,–
CCUCCUCAUCGAGGAUAUUGGGUCUGACCUCCAUUUAGACAUGAGGAUCACCCAUGUAAAGUGUCCAAGAAGGCGAUACCGGGA,817 nM,648 nM,–,–,–
CUUAGGUGAGGAUAUCCUGAAUGGGUCGCUACCAGCCGUUCGGAGAAGGCACAUGAGGAUCACCCAUGUUUUGA,–,–,34.6 nM,25.5 nM,–
AUCUUUGUAGGAUAUCCUGAGGCAAACAUGAGGAUCACCCAUGUCCCAAGAAUGACUAAAGGAGAAGGACACUCGG,–,–,20.6 nM,20.7 nM,–
AGUCAAAAUUAGAAGGAGCGUUGACCCUGUUAGCUAGGAUAUAAUUCAUGCGAACAUGAGGAUCACCCAUGUAGACGUACCAAC,86.5 nM,44.9 nM,–,–,–
UCGAGUAAGGAGAAGGACUAAUGGACUCACAAAGUAGGAUAUCCUGAACAUGAGGAUCACCCAUGUUGAUGUAACAUGUACUGG,118 nM,80.1 nM,–,–,–
